Active and inactive are the calls of the source. The rule behind the calls is not given here.
How the values were obtained:
dengue virus type 2 [1] = assay: Antiviral activity against DENV2 16681 infected in human Huh-7 cells assessed as reduction of viral NS2B protein expression at 5 to 20 uM after 3 days by Western blot analysis; format: functional, organism-based
How it was run: (§1)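 Huh-7-DV-Fluc cells exposed 3 days to compound at 5 and 20 µM, or 5–40 µM for dose series, 0.1% DMSO mock; lysates immunoblotted with rabbit polyclonal anti-NS2B (1:3000), GAPDH (1:10000) as loading control.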

dengue virus type 2 [2] = assay: Antiviral activity against DENV2 16681 infected in human Huh-7 cells at 5 uM after 3 days by luciferase reporter gene assay; format: functional; conditions: Dengue virus, 16681, Huh-7, 72 h
[3] = Selectivity index, ratio of CC50 for human HuH7 cells to IC50 for DENV2 16681; format: functional, Huh-7
dengue virus type 2 [4] = assay: Antiviral activity against DENV2 16681 infected in human Huh-7 cells assessed as reduction of viral NS5 mRNA expression after 3 days by RT-PCR analysis; format: functional, organism-based
How it was run: (§2)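 Huh-7-DV-Fluc cells treated 3 days with compound at 5 and 20 µM (dose series 5–40 µM), 0.1% DMSO mock; total RNA extracted, DENV2 RNA quantified by RT-qPCR normalized to cellular GAPDH mRNA; mean ± SD of triplicate experiments.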

[5] = Cytotoxicity against human HuH7 cells assessed as cell viability at 100 uM after 3 days by XTT assay; format: cell-based, Huh-7; conditions: read-out: Activity
dengue virus type 2 [6] = assay: Antiviral activity against DENV2 16681 infected in human Huh-7 cells at 20 uM after 3 days by luciferase reporter gene assay; format: functional; conditions: Dengue virus, 16681, Huh-7, 72 h
[7] = Cytotoxicity against human HuH7 cells assessed as cell viability at 20 uM after 3 days by XTT assay; format: cell-based, Huh-7; conditions: read-out: Activity
[8] = Cytotoxicity against human HuH7 cells assessed as cell viability after 3 days by XTT assay; format: cell-based, Huh-7
dengue virus type 2 [9] = assay: Antiviral activity against DENV2 16681 infected in human Huh-7 cells assessed as reduction of viral NS2B protein expression after 3 days by Western blot analysis; format: functional, organism-based; how it was run: as §1
dengue virus type 2 [10] = assay: Antiviral activity against DENV2 16681 infected in human Huh-7 cells assessed as reduction of viral NS5 mRNA expression at 5 to 20 uM after 3 days by RT-PCR analysis; format: functional, organism-based; how it was run: as §2
dengue virus type 2 [11] = assay: Antiviral activity against DENV2 16681 infected in human Huh-7 cells after 3 days by luciferase reporter gene assay; format: functional, organism-based; conditions: Dengue virus, 16681, Huh-7, 72 h
MDA-MB-231 [12] = assay: Antiproliferative activity against human MDA-MB-231 cells after 3 days by XTT assay; format: functional, cell-based; conditions: MDA-MB-231, 72 h
[13] = Antiproliferative activity against human HuH7 cells after 3 days by XTT assay; format: functional, cell-based; conditions: Huh-7, 72 h
A549 = assay: Antiproliferative activity against human A549 cells after 3 days by XTT assay; format: functional, cell-based; conditions: A549, 72 h
MCF7 = assay: Antiproliferative activity against human MCF7 cells after 3 days by XTT assay; format: functional, cell-based; conditions: MCF7, 72 h
[14] = Antiproliferative activity against human H1299 cells after 3 days by XTT assay; format: functional, cell-based; conditions: NCI-H1299, 72 h
dengue virus type 2 [15] = assay: Antiviral activity against DENV2 by cell based assay; format: functional, organism-based
West Nile virus = assay: Antiviral activity against West Nile virus by cell based assay; format: functional, organism-based
[16] = Growth inhibition of human Hep3B cells; format: functional, Hep 3B2
MDA-MB-231 [17] = assay: Growth inhibition of human MDA-MB-231 cells; format: functional

Row | SMILES | inhibition at 5 µM (dengue virus type 2 [2]) [%] | viability at 72 h, 100 µM [5] [%] | inhibition at 20 µM (dengue virus type 2 [6]) [%] | viability at 72 h, 20 µM [7] [%] | IC50 (MDA-MB-231 [12]) [µM] | IC50 [13] [µM] | other results
1 | COc1ccc(-c2cc3ccccc3nc2C(O)c2ccccc2)cc1 (stereo not given) | 45.3 | 68.1 | 65.1 | 96.6 |  |  | Activity (dengue virus type 2 [1]): Active; Ratio CC50/IC50 [3]: >7.96; Activity (dengue virus type 2 [4]): Dose-dependent effect; CC50 at 72 h [8]: > 100 µM; Activity (dengue virus type 2 [9]): Dose-dependent effect; Activity (dengue virus type 2 [10]): Active; IC50 (dengue virus type 2 [11]): 12.6 µM
2 | O=C(c1ccc(O)cc1)c1nc2ccccc2cc1-c1ccc(O)cc1 | 38.7 | 65.1 | 62.1 | 90.3 |  |  | Activity (dengue virus type 2 [1]): Active; Ratio CC50/IC50 [3]: >7.6; Activity (dengue virus type 2 [4]): Dose-dependent effect; CC50 at 72 h [8]: > 100 µM; Activity (dengue virus type 2 [9]): Dose-dependent effect; Activity (dengue virus type 2 [10]): Active; IC50 (dengue virus type 2 [11]): 13.2 µM
3 | CC[C@@]1(O)C(=O)OCc2c1cc1n(c2=O)Cc2cc3c(CN(C)C)c(O)ccc3nc2-1 [TOPOTECAN] |  |  |  |  | < 0.1 | 8.61 | 
4 | COc1ccc(-c2cc3ccccc3nc2C(O)c2ccc(OC)cc2)cc1 (stereo not given) | 33.5 | 31.9 | 58.5 | 71.1 |  |  | Activity (dengue virus type 2 [1]): Active; Ratio CC50/IC50 [3]: 3.47; CC50 at 72 h [8]: 63.1 µM; Activity (dengue virus type 2 [10]): Active; IC50 (dengue virus type 2 [11]): 18.2 µM
5 | COc1ccc(-c2cc3cc(OC)ccc3nc2C(=O)c2ccccc2)cc1 | 36.2 | 84.3 | 53.1 | 87.6 |  |  | Ratio CC50/IC50 [3]: >5.76; CC50 at 72 h [8]: > 100 µM; IC50 (dengue virus type 2 [11]): 17.4 µM
6 | COc1ccc(-c2cc3cc(F)ccc3nc2C(O)c2ccccc2)cc1 (stereo not given) | 16.1 | 30.7 | 19.1 | 87.4 |  |  | 
7 | O=C(c1ccc(OCCN2CCCCC2)cc1)c1nc2ccccc2cc1-c1ccc(OCCN2CCCCC2)cc1 |  | 15.8 |  | 18.4 | 7.99 | 6.59 | IC50 (A549): 6.53 µM; IC50 (MCF7): 4.66 µM; IC50 [14]: 6.18 µM
8 | COc1ccc(-c2cc3ccccc3nc2C(O)c2cc(OC)c(OC)c(OC)c2)cc1 (stereo not given) | 22.3 | 62.5 | 38.2 | 93.6 |  |  | 
9 | CCOc1ccc2nc(C)cc(Nc3ccc(OCc4ccccc4Cl)cc3)c2c1 |  |  |  |  |  |  | IC50 (dengue virus type 2 [15]): 5 µM; IC50 (West Nile virus): 1.9 µM
10 | COc1ccc(C(=O)c2nc3ccccc3cc2-c2ccc(OC)cc2)cc1 | 10.1 | 68.2 | 14.1 | 96.1 |  |  | 
11 | O=C(c1ccc(O)cc1)c1nc2ccccc2cc1-c1ccc(OCCN2CCCCC2)cc1 |  | 19.5 |  | 77.5 | > 10 | > 10 | IC50 (A549): > 10 µM; IC50 (MCF7): > 10 µM; IC50 [14]: > 10 µM
12 | O=C(c1ccccc1)c1nc2ccccc2cc1-c1ccc(F)cc1 | 20.1 | 45.9 | 14.1 | 74.8 |  |  | 
13 | COc1ccc(-c2cc3ccccc3nc2C(=O)c2cc(OC)c(OC)c(OC)c2)cc1 |  | 35.1 |  | 74.1 | > 10 | > 10 | IC50 (A549): > 10 µM; IC50 (MCF7): > 10 µM; IC50 [14]: > 10 µM
14 | OC(c1ccccc1)c1nc2ccc(F)cc2cc1-c1ccc(F)cc1 (stereo not given) | 22.2 | 92.3 | 23.1 | 129 |  |  | 
15 | OC(c1ccccc1)c1nc2ccccc2cc1-c1ccc(F)cc1 (stereo not given) | 13.1 | 90.9 | 10.2 | 109 |  |  | 
16 | NC(=O)c1ncn([C@@H]2O[C@H](CO)[C@@H](O)[C@H]2O)n1 [RIBAVIRIN] | 32 | 26.8 | 67.5 | 71.4 |  |  | Ratio CC50/IC50 [3]: 4.47; CC50 at 72 h [8]: 56.3 µM; IC50 (dengue virus type 2 [11]): 12.6 µM
17 | O=C(c1ccc(O)cc1)c1nc2ccccc2cc1-c1ccc(OCCN2CCCC2)cc1 |  | 18.1 |  | 91 | > 10 | > 10 | IC50 (A549): > 10 µM; IC50 (MCF7): > 10 µM; IC50 [14]: > 10 µM
18 | Fc1ccc2nc(-c3ccc(OCCN4CCCCC4)cc3)c(-c3ccc(OCCN4CCCCC4)cc3)cc2c1 |  |  |  |  |  |  | GI50 [16]: 0.71 µM; GI50 (MDA-MB-231 [17]): 0.72 µM
19 | COc1ccc(-c2cc3cc(F)ccc3nc2C(=O)c2ccccc2)cc1 | 7.24 | 89.7 | 5.11 | 96 |  |  | 
20 | O=C(c1ccccc1)c1nc2ccc(F)cc2cc1-c1ccc(F)cc1 | 32.1 | 75.1 | 9.13 | 96.3 |  |  | 
21 | CN(C)CCCOc1ccc(-c2cc3ccccc3nc2C(=O)c2ccc(O)cc2)cc1 |  | 16.8 |  | 80.4 | > 10 | > 10 | IC50 (A549): > 10 µM; IC50 (MCF7): > 10 µM; IC50 [14]: > 10 µM
22 | COc1ccc(-c2cc3ccccc3nc2C(=O)c2ccccc2)cc1 | 3.12 | 87.8 | 6.93 | 93.1 |  |  | 
23 | CN(C)CCCOc1ccc(C(=O)c2nc3ccccc3cc2-c2ccc(OCCCN(C)C)cc2)cc1 |  | 19.2 |  | 17.6 | 7.14 | 6.44 | IC50 (A549): 6.35 µM; IC50 (MCF7): 4.47 µM; IC50 [14]: 4.98 µM
24 | O=C(c1ccc(OCCN2CCCC2)cc1)c1nc2ccccc2cc1-c1ccc(OCCN2CCCC2)cc1 |  | 16.6 |  | 15.5 | 8.42 | 8.68 | IC50 (A549): 7.38 µM; IC50 (MCF7): 4.59 µM; IC50 [14]: 5.68 µM
25 | COc1ccc(-c2cc3cc(OC)ccc3nc2C(O)c2ccccc2)cc1 (stereo not given) | 38 | 26 | 61.2 | 87.7 |  |  | Activity (dengue virus type 2 [1]): Active; Ratio CC50/IC50 [3]: 4.87; CC50 at 72 h [8]: 68.9 µM; Activity (dengue virus type 2 [10]): Active; IC50 (dengue virus type 2 [11]): 14.1 µM

From ChEMBL document CHEMBL3232713, “Synthesis, antiproliferative and anti-dengue virus evaluations of 2-aroyl-3-arylquinoline derivatives” (Eur J Med Chem, 2014)
